Laboratory results: ChEMBL document CHEMBL1143384, “Discovery of novel inhibitors of Trypanosoma cruzi trans-sialidase from in silico screening” (Bioorg Med Chem Lett, 2009)
Active and inactive are the calls of the source. No cut-off for these calls is given here.

Columns and labels:
[1] = target: T1, Trans-sialidase (Trypanosoma cruzi) (UniProt Q26966); assay: Inhibition of Trypanosoma cruzi trans-Sialidase at 1 mM by MuNANA assay
T1 sequence (whole entry): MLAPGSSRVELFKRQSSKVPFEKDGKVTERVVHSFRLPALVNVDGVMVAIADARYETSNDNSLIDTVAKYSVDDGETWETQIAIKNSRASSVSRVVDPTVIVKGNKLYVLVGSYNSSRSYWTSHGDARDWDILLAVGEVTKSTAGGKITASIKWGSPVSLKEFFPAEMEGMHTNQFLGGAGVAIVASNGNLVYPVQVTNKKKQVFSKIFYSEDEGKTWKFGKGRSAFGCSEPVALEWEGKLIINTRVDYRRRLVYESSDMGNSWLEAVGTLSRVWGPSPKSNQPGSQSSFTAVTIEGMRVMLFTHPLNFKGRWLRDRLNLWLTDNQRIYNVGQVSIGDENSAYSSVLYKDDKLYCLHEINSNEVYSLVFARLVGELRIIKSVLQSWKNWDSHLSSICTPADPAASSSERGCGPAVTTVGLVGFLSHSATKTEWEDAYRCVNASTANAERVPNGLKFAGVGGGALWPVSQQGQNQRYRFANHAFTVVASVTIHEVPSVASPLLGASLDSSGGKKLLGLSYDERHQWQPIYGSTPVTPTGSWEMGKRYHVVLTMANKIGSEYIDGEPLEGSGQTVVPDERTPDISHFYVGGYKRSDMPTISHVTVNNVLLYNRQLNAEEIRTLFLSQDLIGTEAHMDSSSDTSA
Procedure, shortened: (§1)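 Recombinant TcTS in a continuous fluorimetric assay in 96-well format, with 4-methylumbelliferyl sialoside (MuNANA) as substrate, following sialic acid hydrolysis. Compounds were first screened at 1 mM, or at the highest concentration their solubility allowed, in triplicate. IC50 was then determined in the same assay for compounds inhibiting more than 50%.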

Trans-sialidase [2] = target: T2, Trans-sialidase (Trypanosoma cruzi, UniProt Q26966); assay: Inhibition of Trypanosoma cruzi trans-Sialidase by MuNANA assay; procedure, shortened: as §1
T2 sequence (Q26966 whole entry): T1 sequence (whole entry)

Trans-sialidase [3] = target: T2, Trans-sialidase; assay: Inhibition of Trypanosoma cruzi trans-Sialidase; procedure, shortened: as §1
[4] = target: T1, Trans-sialidase (Trypanosoma cruzi); assay: Inhibition of Trypanosoma cruzi trans-Sialidase at 1 mM by TIA assay
Procedure, shortened: (§2)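 Trans-sialidase inhibition assay (TIA), which measures sialic acid transfer from sialyllactose as donor to 14C-radiolabelled lactose as acceptor.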

Trans-sialidase [5] = target: T2, Trans-sialidase; assay: Inhibition of Trypanosoma cruzi trans-Sialidase by TIA assay; procedure, shortened: as §2
[6] = target: T1, Trans-sialidase (Trypanosoma cruzi); assay: Inhibition of Trypanosoma cruzi trans-Sialidase at 0.5 mM by MuNANA assay; procedure, shortened: as §1
[7] = target: T1, Trans-sialidase (Trypanosoma cruzi); assay: Inhibition of Trypanosoma cruzi trans-Sialidase at 0.025 mM by MuNANA assay; procedure, shortened: as §1
[8] = target: T1, Trans-sialidase (Trypanosoma cruzi); assay: Inhibition of Trypanosoma cruzi trans-Sialidase at 0.125 mM by MuNANA assay; procedure, shortened: as §1
[9] = target: T1, Trans-sialidase (Trypanosoma cruzi); assay: Inhibition of Trypanosoma cruzi trans-Sialidase at 0.01 mM by MuNANA assay; procedure, shortened: as §1
[10] = target: T1, Trans-sialidase (Trypanosoma cruzi); assay: Inhibition of Trypanosoma cruzi trans-Sialidase at 0.1 mM by MuNANA assay; procedure, shortened: as §1
[11] = target: T1, Trans-sialidase (Trypanosoma cruzi); assay: Inhibition of Trypanosoma cruzi trans-Sialidase at 0.05 mM by MuNANA assay; procedure, shortened: as §1

inhibition [1] | IC50 (Trans-sialidase [2]) | SMILES | further results
21% |  | COC(=O)c1ccc(Oc2ccc(C(F)(F)F)cc2NC(=O)c2ccccc2C(=O)O)s1 | 
79% | 290 µM | CC(=O)c1sccc1NC(=O)c1ccccc1C(=O)O | inhibition [4]: 32%
92% | 150 µM | CC(C)Oc1ccccc1/C=C(\CC(=O)O)c1nc2ccccc2s1 | IC50 (Trans-sialidase [5]): 290 µM
84% | 270 µM | CC(=O)c1sc(C(C)(C)C)cc1NC(=O)c1ccccc1C(=O)O | 
90% | 160 µM | CCOc1ccccc1/C=C(\CC(=O)O)c1nc2ccccc2s1 | IC50 (Trans-sialidase [5]): 420 µM
 | 180 µM | COc1ccc(/C=C(\CC(=O)O)c2nc3ccccc3s2)cc1OC | inhibition [6]: 84%
91% | 120 µM | Cc1ccc(C)c(/C=C(\CC(=O)O)c2nc3ccccc3s2)c1 | 
26% |  | O=C(O)C1CC=C(Cl)CC1C(=O)NCC1OCCc2ccccc21 (stereo unspecified) | 
94% | 120 µM | O=C(O)C/C(=C\c1cccc(F)c1)c1nc2ccccc2s1 | 
36% |  | O=C(O)c1ccccc1C(=O)NCCCc1c(C(=O)O)[nH]c2cc3c(cc12)OCCO3 | 
91% | 310 µM | COc1cccc(/C=C(\CC(=O)O)c2nc3ccccc3s2)c1 | 

The next lines start with the molecule.

SMILES | inhibition [1] | IC50 (Trans-sialidase [2]) | further results
COc1ccc(NC(=O)CC2(CC(=O)O)CCCCC2)cc1OC |  |  | Activity [1]: inactive
Cc1ccc(S(=O)(=O)Nc2nnc(SCC(=O)Nc3ccc4c(c3)OCO4)s2)cc1 | 82% | 280 µM | 
COc1ccc(C(CC(=O)O)NC(=O)COc2cc(C)ccc2C)cc1OC (stereo unspecified) | 30% |  | 
CC(=O)N[C@H]1[C@H]([C@H](O)[C@H](O)CO)OC(C(=O)O)=C[C@@H]1O [NEU5AC2EN] |  |  | Ki (Trans-sialidase [3]): 12300 µM
O=C(O)CC(C(=O)Nc1cc(C(F)(F)F)cc(C(F)(F)F)c1)C1=CCCCC1 (stereo unspecified) | 32% |  | 
CC(=O)Nc1ccc(C(=O)O)cc1CO |  |  | IC50 (Trans-sialidase [3]): 540 µM
O=c1[nH]c(O)c(C(c2ccc3c(c2)CN2CCOCC2O3)c2c(O)[nH]c(=O)[nH]c2=O)c(=O)[nH]1 (stereo unspecified) |  |  | inhibition [6]: 28%
CC(=O)N[C@H]1C(O)CC(P(=O)(O)CCO[C@H]2[C@@H](O)[C@@H](CO)OC(O)[C@@H]2O)=C[C@@H]1O (single isomer, unassigned) |  |  | IC50 (Trans-sialidase [3]): 1500 µM
Cc1ncc(COP(=O)(O)O)c(C=O)c1O [PYRIDOXAL PHOSPHATE ANHYDROUS] |  |  | Ki (Trans-sialidase [3]): 7300 µM
Cc1c(NS(=O)(=O)c2cccc(C(=O)NCc3ccncc3)c2)c(=O)n(-c2ccccc2)n1C | 23% |  | 
COc1cccc(CNC(=O)Cc2c(C(=O)O)[nH]c3ccc(Cl)cc23)c1 |  |  | inhibition [6]: 57%
COc1ccc(CC(=O)Nc2ccc(S(=O)(=O)Nc3nc(C)cc(C)n3)cc2)cc1 |  |  | inhibition [6]: 42%
O=C(O)C/C(=C\c1cccc(C(F)(F)F)c1)c1nc2ccccc2s1 | 92% | 150 µM | 
CC(=O)Nc1ccc(S(=O)(=O)Nc2nc3n(n2)C(c2ccc(Cl)cc2)C=C(c2ccccc2)N3)cc1 (stereo unspecified) |  |  | Activity [7]: inactive
CC(=O)Nc1ccc(S(=O)(=O)Nc2nc(-c3ccccc3)c(-c3ccccc3)o2)cc1 |  |  | inhibition [8]: 22%
CCn1nc(NS(=O)(=O)c2ccc(C)cc2)c2cc3cc(C)ccc3nc21 |  |  | Activity [9]: inactive
O=C(O)C/C(=C\c1cccc(O)c1)c1nc2ccccc2s1 |  |  | inhibition [10]: 30%; IC50 (Trans-sialidase [5]): 520 µM
COc1cc(C2C(C(=O)c3ccc4c(c3)OCCO4)=C(O)C(=O)N2CCCN(C)C)cc(OC)c1OC (stereo unspecified) |  |  | inhibition [6]: 41%
OC[C@H]1O[C@@H](O[C@@H]2[C@@H](CO)O[C@](O)(CO)[C@H]2O)[C@H](O)[C@@H](O)[C@H]1O [LACTULOSE] |  |  | IC50 (Trans-sialidase [3]): 570 µM
CC(=O)Nc1ccc(C(=O)O)nc1N |  |  | IC50 (Trans-sialidase [3]): 440 µM
CCOP(=O)(O)C1=C[C@H](O)[C@@H](NC(C)=O)[C@H](OCCO)C1 |  |  | IC50 (Trans-sialidase [3]): 5000 µM
CC1(C)SC2c3ccccc3C(=O)N2C1C(=O)NC(Cc1c[nH]c2ccccc12)C(=O)O (stereo unspecified) | 23% |  | 
CCCOC(=O)c1c(NC(=O)C2CCCCC2C(=O)O)sc(C)c1C (stereo unspecified) | 87% | 210 µM | 
COc1ccc(Nc2nc3ccccc3nc2NS(=O)(=O)c2ccc(NC(C)=O)cc2)c(OC)c1 |  |  | inhibition [11]: 32%
COCCNC(=O)c1ccc(NS(=O)(=O)c2cc(Cl)sc2Cl)cc1 | 50% |  | 
